Source: ChEMBL document CHEMBL5126614 (ACS Med Chem Lett, 2022)
One block for each molecule: values may come before it. Calls of active or inactive are those of the source. The rule behind the calls is not given here.

What was measured:
[1] = Solubility of compound at pH 7; assay type: physicochemical; details: buffer
Rhesus monkey [2] = assay: Anti-obesity activity in type 2 diabetes rhesus monkey model assessed as increase in free fatty acid level at 3 ug/kg, sc qd for 3 weeks and measured on day 22 relative to control; assay type: functional, Macaca mulatta; details: dose 3 µg/kg, time 22 day
[3] = Tmax in rhesus monkey at 0.05 mg/kg, sc by LC-MS analysis; assay type: ADME, organism-based, Macaca mulatta; details: in vivo
Outline: (§1)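 Single IV or SC dose in male Wistar Han naïve rats and in rhesus monkeys, n = 3 animals per group. Peptide formulated in mannitol buffer (5% mannitol, 5 mM sodium phosphate, pH 8). Plasma concentration–time profiles were measured and peptide levels quantified by LCMS assay.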

[4] = Volume of distribution at steady state in rhesus monkey at 0.01 mg/kg, iv by LC-MS analysis; assay type: ADME, organism-based, Macaca mulatta; details: in vivo, read-out: Vdss; outline: as §1
[5] = Elimination half life in Wistar-Han rat at 0.1 mg/kg, iv by LC-MS analysis; assay type: ADME, organism-based; details: in vivo, read-out: beta t1/2 (converted); outline: as §1
[6] = AUC (0 to infinity) in Wistar-Han rat at 0.2 mg/kg, sc by LC-MS analysis; assay type: ADME, organism-based; set-up: time infinity, dose 0.2 mg/kg, route sc; details: in vivo; outline: as §1
Rhesus monkey [7] = assay: Antidiabetic activity in type 2 diabetes rhesus monkey model assessed as HOMA-IR at 3 ug/kg, sc qd for 3 weeks and measured on day 22 (reference value: 9.6 +/- 1.9); assay type: functional, Macaca mulatta; details: dose 3 µg/kg, time 22 day
[8] = Bioavailability in rhesus monkey at 0.05 mg/kg, sc by LC-MS analysis; assay type: ADME, organism-based, Macaca mulatta; details: in vivo; outline: as §1
[9] = Volume of distribution at steady state in Wistar-Han rat at 0.1 mg/kg, iv by LC-MS analysis; assay type: ADME, organism-based; details: in vivo, read-out: Vdss; outline: as §1
[10] = Solubility of compound at pH 8; assay type: physicochemical; details: buffer
Homo sapiens = species: Homo sapiens; assay: Selectivity ratio of EC50 for human GCGR expressed in frozen cells to EC50 for human GLP1R expressed in frozen cells; assay type: cell-based
[11] = Cmax in Wistar-Han rat at 0.2 mg/kg, sc by LC-MS analysis; assay type: ADME, organism-based; set-up: dose 0.2 mg/kg, route sc; details: in vivo; outline: as §1
Macaca mulatta = species: Macaca mulatta; assay: Selectivity ratio of EC50 for rhesus monkey GCGR to EC50 for rhesus monkey GLP1R
Rhesus monkey [12] = assay: Antidiabetic activity in type 2 diabetes rhesus monkey model assessed as reduction in fasting glucose level at 3 ug/kg, sc qd for 3 weeks and measured on day 22 by intravenous glucose tolerance test; assay type: functional, organism-based; details: Macaca mulatta, dose 3.0 µg/kg, time 22.0 day
Outline: (§2)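 Type 2 diabetic rhesus monkeys received daily dosing for 3 weeks, alongside vehicle and a liraglutide benchmark at 30 μg/kg. Fasting plasma glucose was compared with baseline or vehicle, and fasting insulin with vehicle.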

Rhesus monkey [13] = assay: Anti-obesity activity in type 2 diabetes rhesus monkey model assessed as increase in fasting ketone beta-hydroxybutyrate level at 3 ug/kg, sc qd for 3 weeks and measured on day 22 relative to control; details: dose 3 µg/kg, time 22 day
[14] = AUC (0 to infinity) in Wistar-Han rat at 0.1 mg/kg, iv by LC-MS analysis; assay type: ADME, organism-based; set-up: time infinity, dose 0.1 mg/kg, route iv; details: in vivo; outline: as §1
Rhesus monkey [15] = assay: Antidiabetic activity in type 2 diabetes rhesus monkey model assessed as increase in total adiponectin level at 3 ug/kg, sc qd for 3 weeks and measured on day 22; details: Macaca mulatta, dose 3.0 µg/kg, time 22.0 day
[16] = Tmax in Wistar-Han rat at 0.2 mg/kg, sc by LC-MS analysis; assay type: ADME, organism-based; details: in vivo; outline: as §1
[17] = Agonist activity at rhesus monkey GCGR; set-up: species or system Macaca mulatta
Rhesus monkey [18] = assay: Anti-obesity activity in type 2 diabetes rhesus monkey model assessed as weight loss at 3 ug/kg, sc qd for 3 weeks relative to control; assay type: functional, Macaca mulatta; details: dose 3 µg/kg
Rhesus monkey [19] = assay: Antidiabetic activity in type 2 diabetes rhesus monkey model assessed as reduction in fasting insulin level at 3 ug/kg, sc qd for 3 weeks and measured on day 22 relative to control; assay type: functional, Macaca mulatta; set-up: scale not given: the % may be the effect or the level left; details: dose 3 µg/kg, time 22 day; outline: as §2
[20] = Bioavailability in Wistar-Han rat at 0.2 mg/kg, sc by LC-MS analysis; assay type: ADME, organism-based; details: in vivo; outline: as §1
[21] = Plasma clearance in Wistar-Han rat at 0.1 mg/kg, iv by LC-MS analysis; assay type: ADME, organism-based; outline: as §1
[22] = Cmax in rhesus monkey at 0.05 mg/kg, sc by LC-MS analysis; assay type: ADME, organism-based, Macaca mulatta; set-up: dose 0.05 mg/kg, route sc; details: in vivo; outline: as §1
[23] = Plasma clearance in rhesus monkey at 0.01 mg/kg, iv by LC-MS analysis; assay type: ADME, organism-based, Macaca mulatta; outline: as §1
Rhesus monkey [24] = assay: Potency index, ratio of compound to liraglutide anti-obesity activity in type 2 diabetes rhesus monkey model assessed as reduction in body weight; assay type: functional, Macaca mulatta
Dipeptidyl peptidase 4 = Dipeptidyl peptidase 4 (Homo sapiens, UniProt P27487); assay: Stability of compound assessed as DPP4 (unknown origin)-mediated hydrolysis; assay type: ADME
Dipeptidyl peptidase 4, sequence (P27487 whole entry): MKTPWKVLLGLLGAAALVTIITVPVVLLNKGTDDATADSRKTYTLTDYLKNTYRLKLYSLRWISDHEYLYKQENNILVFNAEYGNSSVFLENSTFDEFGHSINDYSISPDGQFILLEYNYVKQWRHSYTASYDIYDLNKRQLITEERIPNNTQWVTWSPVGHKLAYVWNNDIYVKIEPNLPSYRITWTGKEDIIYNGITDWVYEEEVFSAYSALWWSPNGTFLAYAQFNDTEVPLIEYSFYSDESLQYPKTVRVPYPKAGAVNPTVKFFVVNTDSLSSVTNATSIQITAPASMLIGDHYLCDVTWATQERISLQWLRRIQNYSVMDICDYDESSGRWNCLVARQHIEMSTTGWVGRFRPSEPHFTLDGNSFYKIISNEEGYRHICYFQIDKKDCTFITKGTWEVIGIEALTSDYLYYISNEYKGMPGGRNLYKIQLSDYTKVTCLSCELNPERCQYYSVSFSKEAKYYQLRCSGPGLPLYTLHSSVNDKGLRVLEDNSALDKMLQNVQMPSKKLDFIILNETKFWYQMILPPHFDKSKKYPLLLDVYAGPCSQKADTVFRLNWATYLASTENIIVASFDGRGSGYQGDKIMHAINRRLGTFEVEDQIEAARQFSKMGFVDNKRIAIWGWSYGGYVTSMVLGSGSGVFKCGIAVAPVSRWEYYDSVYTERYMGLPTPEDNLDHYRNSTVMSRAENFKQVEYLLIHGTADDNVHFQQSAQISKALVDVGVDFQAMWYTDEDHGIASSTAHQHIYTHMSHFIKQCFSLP
Outline: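 Peptide incubated overnight at 37 °C with DPP-IV enzyme. Stability judged by receptor bioactivity measured after incubation.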

Rhesus monkey [25] = assay: Potency index, ratio of compound to liraglutide anti-obesity activity in type 2 diabetes rhesus monkey model assessed as […] in FGF21 expression; assay type: functional, Macaca mulatta
[26] = AUC (0 to infinity) in rhesus monkey at 0.01 mg/kg, iv by LC-MS analysis; assay type: ADME, organism-based, Macaca mulatta; set-up: time infinity, dose 0.01 mg/kg, route iv; details: in vivo; outline: as §1
[27] = Solubility of compound at pH 3 to 5; assay type: physicochemical; details: buffer
Rhesus monkey [28] = assay: Anti-obesity activity in type 2 diabetes rhesus monkey model assessed as increase in FGF21 expression at 3 ug/kg, sc qd for 3 weeks and measured on day 22 relative to baseline; assay type: functional, Macaca mulatta; details: dose 3 µg/kg, time 22 day
[29] = Terminal half life in rhesus monkey at 0.01 mg/kg, iv by LC-MS analysis; assay type: ADME, organism-based, Macaca mulatta; details: in vivo, read-out: beta t1/2 (converted); outline: as §1
[30] = Toxicity in rhesus monkey; set-up: species or system Macaca mulatta; details: in vivo
[31] = Agonist activity at rhesus monkey GLP1R; set-up: species or system Macaca mulatta
[32] = Toxicity in rat; details: in vivo
[33] = AUC (0 to infinity) in rhesus monkey at 0.05 mg/kg, sc by LC-MS analysis; assay type: ADME, organism-based, Macaca mulatta; set-up: time infinity, dose 0.05 mg/kg, route sc; details: in vivo; outline: as §1
Rhesus monkey [34] = assay: Anti-obesity activity in type 2 diabetes rhesus monkey model assessed as reduction in cumulative food intake at 3 ug/kg, sc qd for 3 weeks and measured daily for 21 days relative to baseline; assay type: functional, Macaca mulatta; set-up: scale not given: the % may be the effect or the level left; details: dose 3 µg/kg
[35] = molecular target: Glucagon-like peptide 1 receptor (Homo sapiens, UniProt P43220); assay: Agonist activity at human GLP1R expressed in frozen cells assessed as increase in cAMP production measured after 1 hr by HitHunter luminescence assay; assay type: functional, cell-based
Glucagon-like peptide 1 receptor, sequence (P43220 whole entry): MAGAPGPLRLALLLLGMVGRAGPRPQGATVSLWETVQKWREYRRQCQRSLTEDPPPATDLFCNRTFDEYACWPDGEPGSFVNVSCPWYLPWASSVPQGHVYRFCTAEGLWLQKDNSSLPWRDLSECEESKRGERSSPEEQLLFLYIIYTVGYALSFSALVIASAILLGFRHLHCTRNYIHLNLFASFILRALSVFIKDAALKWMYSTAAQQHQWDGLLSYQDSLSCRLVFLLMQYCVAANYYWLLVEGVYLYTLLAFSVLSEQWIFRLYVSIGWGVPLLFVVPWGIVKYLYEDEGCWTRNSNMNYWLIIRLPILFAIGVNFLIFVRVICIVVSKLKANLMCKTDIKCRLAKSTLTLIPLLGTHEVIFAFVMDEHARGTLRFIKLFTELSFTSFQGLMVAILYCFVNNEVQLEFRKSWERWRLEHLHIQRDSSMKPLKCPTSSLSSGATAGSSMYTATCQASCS

Glucagon receptor = Glucagon receptor (Homo sapiens, UniProt P47871); assay: Agonist activity at human GCGR expressed in frozen cells assessed as increase in cAMP production measured after 1 hr by HitHunter luminescence assay; assay type: functional, cell-based
Glucagon receptor, sequence (P47871 whole entry): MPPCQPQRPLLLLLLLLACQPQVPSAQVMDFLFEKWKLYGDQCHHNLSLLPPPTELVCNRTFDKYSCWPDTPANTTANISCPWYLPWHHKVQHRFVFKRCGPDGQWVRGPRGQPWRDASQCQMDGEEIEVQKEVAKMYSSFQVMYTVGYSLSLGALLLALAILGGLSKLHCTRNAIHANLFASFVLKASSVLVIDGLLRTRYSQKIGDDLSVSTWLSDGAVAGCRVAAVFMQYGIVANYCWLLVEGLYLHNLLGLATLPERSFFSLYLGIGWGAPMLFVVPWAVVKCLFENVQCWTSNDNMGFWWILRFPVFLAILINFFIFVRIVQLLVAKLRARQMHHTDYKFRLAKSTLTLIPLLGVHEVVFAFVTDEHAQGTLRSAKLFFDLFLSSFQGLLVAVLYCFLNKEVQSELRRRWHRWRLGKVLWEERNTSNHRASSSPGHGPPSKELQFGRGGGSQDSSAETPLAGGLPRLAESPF

solubility [1]: > 20 mg/mL
Tmax [3]: 18 h
Vd [4]: 0.16 L/kg
half-life [5]: 3 h
AUC(0-inf) [6]: 0.37 µM·h
bioavailability [8]: 63%
Vd [9]: 0.1 L/kg
solubility [10]: > 80 mg/mL
Cmax [11]: 25 nM
Ratio EC50 (Macaca mulatta): 0.8
AUC(0-inf) [14]: 1.05 µM·h
Tmax [16]: 5.3 h
EC50 [17]: 0.007 nM
bioavailability [20]: 18%
clearance [21]: 0.42 mL/min/kg
Cmax [22]: 30 nM
clearance [23]: 0.12 mL/min/kg
Stability (Dipeptidyl peptidase 4): Stable
AUC(0-inf) [26]: 0.4 µM·h
solubility [27]: Insoluble
half-life [29]: 16 h
EC50 [31]: 0.009 nM
AUC(0-inf) [33]: 1.25 µM·h
Structure (SMILES): CCCCCCCCCCCCCCCC(=O)N[C@@H](CCC(=O)N[C@@H](CCC(=O)NCCCC[C@H](NC(=O)[C@H](CC(=O)O)NC(=O)[C@H](CO)NC(=O)[C@@H](NC(=O)[C@H](Cc1ccccc1)NC(=O)[C@@H](NC(=O)CNC(=O)[C@H](CCC(N)=O)NC(=O)[C@@H](CO)NC(=O)[C@@H](N)Cc1cnc[nH]1)[C@@H](C)O)[C@@H](C)O)C(=O)N[C@@H](CO)C(=O)N[C@@H](CCCCN)C(=O)N[C@@H](Cc1ccc(O)cc1)C(=O)N[C@@H](CC(C)C)C(=O)N[C@@H](CC(=O)O)C(=O)N[C@@H](C)C(=O)N[C@@H](CCCNC(=N)N)C(=O)N[C@@H](C)C(=O)N[C@@H](C)C(=O)N[C@@H](CCC(N)=O)C(=O)N[C@@H](CC(=O)O)C(=O)N[C@@H](Cc1ccccc1)C(=O)N[C@H](C(=O)N[C@@H](CCC(N)=O)C(=O)N[C@@H](Cc1c[nH]c2ccccc12)C(=O)N[C@@H](CC(C)C)C(=O)N[C@@H](CC(C)C)C(=O)N[C@@H](CC(=O)O)C(=O)N[C@H](C(N)=O)[C@@H](C)O)C(C)C)C(=O)O)C(=O)O
Activity (Rhesus monkey [2]): 63%
Activity (Rhesus monkey [7]): 9.6
Ratio EC50 (Homo sapiens): 0.9
Activity (Rhesus monkey [12]): Active
fold change (FC) (Rhesus monkey [13]): 4
Activity (Rhesus monkey [15]): Active
Activity (Rhesus monkey [18]): 7.6%
Activity (Rhesus monkey [19]): 50%
fold change (FC) (Rhesus monkey [24]): 2
fold change (FC) (Rhesus monkey [25]): >3
fold change (FC) (Rhesus monkey [28]): >3
Activity [30]: Non-Toxic
Activity [32]: Non-Toxic
Activity (Rhesus monkey [34]): 30%

Ratio EC50 (Macaca mulatta): 1
EC50 [17]: 0.021 nM
EC50 [35]: 0.063 nM
EC50 (Glucagon receptor): 0.038 nM
EC50 [31]: 0.02 nM
Structure (SMILES): CCCCCCCCCCCCCCCC(=O)N[C@@H](CCC(=O)N[C@@H](CCC(=O)NCCCC[C@H](NC(=O)[C@H](CC(=O)O)NC(=O)[C@H](CO)NC(=O)[C@@H](NC(=O)[C@H](Cc1ccccc1)NC(=O)[C@@H](NC(=O)CNC(=O)[C@H](CCC(N)=O)NC(=O)[C@@H](CO)NC(=O)[C@@H](N)Cc1cnc[nH]1)[C@@H](C)O)[C@@H](C)O)C(=O)N[C@@H](CO)C(=O)N[C@@H](CCCCN)C(=O)N[C@@H](Cc1ccc(O)cc1)C(=O)N[C@@H](CC(C)C)C(=O)N[C@@H](CC(=O)O)C(=O)N[C@@H](CO)C(=O)N[C@@H](CCCNC(=N)N)C(=O)N[C@@H](C)C(=O)N[C@@H](C)C(=O)N[C@@H](CCC(N)=O)C(=O)N[C@@H](CC(=O)O)C(=O)N[C@@H](Cc1ccccc1)C(=O)N[C@H](C(=O)N[C@@H](CCC(N)=O)C(=O)N[C@@H](Cc1c[nH]c2ccccc12)C(=O)N[C@@H](CC(C)C)C(=O)N[C@@H](CC(C)C)C(=O)N[C@@H](CC(=O)O)C(=O)N[C@H](C(N)=O)[C@@H](C)O)C(C)C)C(=O)O)C(=O)O
Ratio EC50 (Homo sapiens): 0.6
